Screening data as filed in PubChem.
Efflux pump inh: antifungal efflux pump inhibition, Nile Red retention. S. cerevisiae Candida pump triplex. inhibition, % at 10 µM. 330,000 compounds, 0.44% hits;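 active means plate passing quality check with inhibition over a set limit, or well fluorescence over plate mean plus 4 SD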;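 further: Nile Red retained in pooled yeast measured as flow cytometry median fluorescence; 0% = buffer negative control and 100% = Enniatin B positive control; higher means more Nile Red kept so more efflux inhibition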
Neddylation inh: inhibitors of human cullin neddylation | P61081+Q13564 | TR-FRET cullin neddylation, biochemical | inhibition, % at 25 µM | 360,000 compounds, 0.58% hits | AID 651699; in the data active means inhibition above about 36%
Target sequence (P61081 whole entry, looked up): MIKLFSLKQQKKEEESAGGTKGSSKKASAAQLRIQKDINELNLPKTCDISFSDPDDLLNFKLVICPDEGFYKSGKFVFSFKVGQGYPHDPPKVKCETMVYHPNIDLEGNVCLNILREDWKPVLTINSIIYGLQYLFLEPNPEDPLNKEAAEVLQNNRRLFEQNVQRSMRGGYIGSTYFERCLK
Target sequence (Q13564 whole entry, looked up): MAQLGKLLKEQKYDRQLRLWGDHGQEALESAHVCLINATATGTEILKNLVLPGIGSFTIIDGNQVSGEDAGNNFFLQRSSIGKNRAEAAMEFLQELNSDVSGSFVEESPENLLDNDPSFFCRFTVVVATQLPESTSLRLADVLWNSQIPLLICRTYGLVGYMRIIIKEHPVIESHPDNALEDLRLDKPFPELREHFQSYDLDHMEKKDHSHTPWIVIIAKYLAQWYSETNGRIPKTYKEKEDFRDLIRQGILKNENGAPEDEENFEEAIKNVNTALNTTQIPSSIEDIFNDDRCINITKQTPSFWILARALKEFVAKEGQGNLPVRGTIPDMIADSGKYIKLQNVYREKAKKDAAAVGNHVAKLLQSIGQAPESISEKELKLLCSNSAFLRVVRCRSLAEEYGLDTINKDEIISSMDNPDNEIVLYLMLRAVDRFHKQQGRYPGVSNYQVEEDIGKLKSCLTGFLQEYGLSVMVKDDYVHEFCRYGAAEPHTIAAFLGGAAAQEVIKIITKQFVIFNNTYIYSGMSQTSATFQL
Pemphigus Ab inh: blocks pemphigus antibody binding to human desmoglein-3; 310,000 compounds, 0.48% hits; binding (percent of control), % at 10 µM; DSG3-coupled beads, scFv-anti-DSG3-GFP binding, flow cytometry; hits give low values;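 active means binding more than 3 SD below its plate's average and above zero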;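 further: hits lower antibody fragment binding to DSG3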
Arr AP2 block: inhibitors of human beta-arrestin and AP2 interaction. inhibition, % at 10 µM. AID 504490. FITC-arrestin peptide / GST-AP2 beads, flow cytometry; AP2 beta2 appendage carries R879A mutation. 340,000 compounds, 0.31% hits;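 active means inhibition above a set limit, near 3 SD of compounds lacking own fluorescence, cut at about 54% in these data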;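 further: plate controls were DMSO wells for no effect and 5 µM unlabelled arrestin peptide for full effect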
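Test system: GST-tagged AP2 beta2-adaptin appendage (R879A) on 4 µm glutathione beads; also added: fluorescein-tagged arrestin peptide at 50 nM final; timing: 12 min plus 1 h, RT; signal: flow cytometry, FL1 (488/535 nm); read-out: percent drop in bead-associated FITC signal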
Arr AP2 CP1: inhibitors of human beta-arrestin and AP2 interaction; shares compounds with Arr AP2 block; GST-AP2 beads, FITC arrestin peptide binding, flow cytometry; GST-fused beta2-adaptin appendage, R879A mutant; inhibition, % at 10 µM; 1,300 compounds, 2% hits; AID 504908;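 active means inhibition above a set limit, roughly 3 SD of non-fluorescent compound noise, cut at about 38% in these data; inactive means inhibition at or below that limit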;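 further: loss of bead fluorescence from 50 nM FITC arrestin peptide bound to appendage; 0% = negative control wells and 100% = excess unlabelled arrestin peptide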
GST-FITC bead: GST-GSH bead binding interference, counter-screen; GST-fluorescein binding to GSH beads, fluorescence; inhibition, % at 10 µM; 1,300 compounds, 2% hits; shares compounds with Arr AP2 block;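 active means inhibition above 50%, about 3 SD of the inhibition seen with non-fluorescent compounds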;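 further: fluorescein maleimide labelled GST captured on 4 micron glutathione beads; higher means more loss of bead fluorescence from quenching or blocked binding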
* hit, by the source's call; i = inactive; nt = no result shown. Compounds with a hit are over-represented: about 1.7% of the library has one in this group of screens.

SMILES | Efflux pump inh | Neddylation inh | Pemphigus Ab inh | Arr AP2 block | Arr AP2 CP1 | GST-FITC bead
Fc1ccc(C2Nc3cccc4cccc(c34)N2)cc1 | 0 | 1 | 103 | 31 | nt | nt
O=C(COC(=O)c1cc(=O)[nH]c2ccccc12)NCc1cccs1 | 0 | 10 | 96 | -10 | nt | nt
O=C1CS/C(=N/N=C/c2ccccc2)N1c1ccc(O)cc1 | 0 | -4 | 112 | 1 | nt | nt
CCN(Cc1ccccc1)S(=O)(=O)CCNC(=O)c1ccccc1 | 0 | 9 | 112 | 15 | nt | nt
Cc1ccc(CNC(=O)Cn2cnc(S(=O)(=O)N3CCC(C)CC3)c2)o1 | 0 | 13 | nt | 55* | -4 | 0
CCC(C)NC(=O)C(Cc1ccccc1)NS(=O)(=O)c1ccc2c(c1)oc(=O)n2C (centres undefined) | 0 | 3 | 99 | -1 | nt | nt
CC(C)(C)S(=O)(=O)/C(C#N)=N/Nc1ccc(Cl)cc1 | 0 | 0 | 101 | 57* | -4 | -2
COCCCNS(=O)(=O)c1ccc(C)cc1 | 0 | -7 | 105 | -15 | nt | nt
c1ccc(CCNCC2COc3ccccc3O2)cc1 (centres undefined) | 0 | 8 | 103 | 55* | -11 | 0
Cc1ccc(-c2nnn(CC(=O)N(c3ccccc3)C(C(=O)NCC3CCCO3)c3ccc(F)cc3)n2)o1 (centres undefined) | 0 | -12 | 106 | 66* | 6 | 0
COc1cccc(NC(=O)N(C)C[C@@H]2OCc3cnnn3CCCC(=O)N([C@@H](C)CO)C[C@H]2C)c1 | nt | 4 | 98 | nt | nt | nt
CC(=O)c1ccc(OCc2cc(C(=O)NC3CCCCC3)no2)cc1 | -4 | 4 | nt | -1 | nt | nt
Cc1c(NC(=O)c2cccc(S(=O)(=O)N(C)c3ccccc3)c2)c(=O)n(-c2ccccc2)n1C | nt | -5 | 108 | 5 | nt | nt
Cc1cc(Cl)c(S(=O)(=O)NC2CCCC2)cc1OCC(N)=O | 0 | 9 | 100 | 12 | nt | nt
CCn1c(=O)n(CC)c2cc(N3CCCC3)c(NC(=O)c3ccccc3C)cc21 | 0 | 16 | 103 | 4 | 21 | -1
O=C(CNC(=O)c1ccco1)N/N=C/c1ccc(O)cc1O | 0 | -5 | 101 | 31 | nt | nt
CCOC(=O)c1sc2ncn(CC(=O)Nc3cc(C)on3)c(=O)c2c1C | 0 | -85 | 103 | 63* | 12 | -2
Cc1cc(-c2ccccc2)c2c3c(cn2n1)c(=O)n(C)c(=O)n3C | 0 | -13 | 100 | -3 | nt | nt
CC(C)c1ccc(NC(=O)COC(=O)CSc2nnc(N)s2)cc1 | 0 | 8 | 101 | -8 | nt | nt
O=C(c1ccc(S(=O)(=O)Nc2ccccc2F)cc1)N1CCC1 | 0 | 2 | 101 | 28 | nt | nt
COc1ccc(C2=NS(=O)(=O)N(C)C(C(=O)NC3CCCC3)=C2)cc1 | 0 | -21 | 104 | 23 | nt | nt
CN(NC(=O)COc1ccccc1)C1=NS(=O)(=O)c2ccccc21 | 0 | 4 | 102 | 62* | 0 | -7
O=[N+]([O-])c1cccc(S(=O)(=O)NC2CC3CCC2C3)c1 (centres undefined) | 0 | -22 | 89 | 4 | nt | nt
COc1cccc(N2CCN(c3ccc4nnc(CCC(=O)Nc5cccc(C(C)=O)c5)n4n3)CC2)c1 | 0 | -383 | 100 | -3 | nt | nt
CC[C@H](NC(=O)/C=C/[C@H]1O[C@@H](n2cc(C)c(=O)[nH]c2=O)C[C@@H]1O)c1ccccc1 | nt | -4 | nt | nt | nt | nt
SMILES | Efflux pump inh | Neddylation inh | Pemphigus Ab inh | Arr AP2 block | Arr AP2 CP1 | GST-FITC bead
O=C(Nc1cccnc1Cl)c1noc2c1CCc1ccccc1-2 | 0 | -4 | 98 | 55* | 10 | -16
Cc1noc(C)c1NC(=O)N(C)C[C@H]1Oc2ccc(NC(=O)c3ccncc3)cc2C(=O)N([C@H](C)CO)C[C@@H]1C | 0 | 1 | 91 | -4 | nt | nt
CCOc1ccc(S(=O)(=O)Nc2ccn(C)n2)cc1 | 0 | 17 | 99 | 77* | -16 | 1
O=C(NCC1CCCO1)c1cc(-c2ccccc2)nc2ccc(Br)cc12 (centres undefined) | -1 | i | 108 | 54* | 1 | -5
CC(=O)Nc1ccc(C(=O)COC(=O)c2ccco2)c(F)c1 | 0 | 10 | 107 | -3 | nt | nt
CC#CC(=O)NC1CCCN(C2Cc3ccccc3C2)C1 (centres undefined) | 0 | 3 | 115 | 3 | nt | nt
Fc1cccc(Cl)c1/C=N/Nc1ccccn1 | 0 | 2 | 100 | 11 | nt | nt
